# Test results from ChEMBL document CHEMBL1152584, “Synthesis of heteroaromatic tropeines and heterogeneous binding to glycine receptors” (Bioorg Med Chem, 2009).
# Key:
# [1] = biological target: T1, Glycine receptor subunit alpha-1 (Rattus norvegicus) (UniProt P07727); experiment: Selectivity ratio of IC50 for GlyR low affinity site to IC50 for GlyR high affinity site in Wistar rat spinal cord
# T1 sequence (whole entry): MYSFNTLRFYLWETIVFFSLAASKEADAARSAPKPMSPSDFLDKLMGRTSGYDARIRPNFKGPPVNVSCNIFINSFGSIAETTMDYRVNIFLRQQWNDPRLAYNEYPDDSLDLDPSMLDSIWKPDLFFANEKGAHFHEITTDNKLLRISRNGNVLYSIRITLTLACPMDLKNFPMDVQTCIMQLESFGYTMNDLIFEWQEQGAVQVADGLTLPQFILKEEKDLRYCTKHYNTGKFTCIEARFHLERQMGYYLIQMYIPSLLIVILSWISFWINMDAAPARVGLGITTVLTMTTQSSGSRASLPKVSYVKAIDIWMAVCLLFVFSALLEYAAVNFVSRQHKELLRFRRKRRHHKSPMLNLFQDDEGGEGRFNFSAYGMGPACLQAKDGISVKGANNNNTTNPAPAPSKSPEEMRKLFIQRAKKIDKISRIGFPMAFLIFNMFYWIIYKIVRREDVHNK
# [2] = biological target: T2, Glycine receptor subunit alpha-1 (Rattus norvegicus, UniProt P07727); experiment: Displacement of [3H]strychnine from GlyR in Wistar rat spinal cord by scintillation spectrometry
# T2 sequence (P07727 whole entry): T1 sequence (whole entry)
# Method in brief: (§1)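 Duplicate aliquots filtered, washed with ice-cold buffer, counted by scintillation. Nonspecific binding defined with 2 mM glycine. IC50 and Hill slope from nonlinear sigmoidal fitting. Two-site fits used pooled data, chosen by F test.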
# [3] = biological target: T2, Glycine receptor subunit alpha-1; experiment: Displacement of [3H]strychnine from GlyR high affinity site in Wistar rat spinal cord by scintillation spectrometry; method in brief: as §1
# [4] = biological target: T2, Glycine receptor subunit alpha-1; experiment: Displacement of [3H]strychnine from GlyR low affinity site in Wistar rat spinal cord by scintillation spectrometry; method in brief: as §1
# [5] = biological target: T3, 5-hydroxytryptamine receptor 3A (Rattus norvegicus, UniProt P35563); experiment: Displacement of [3H]granisectron from 5HT3 receptor in Wistar rat forebrain
# T3 sequence (P35563 whole entry): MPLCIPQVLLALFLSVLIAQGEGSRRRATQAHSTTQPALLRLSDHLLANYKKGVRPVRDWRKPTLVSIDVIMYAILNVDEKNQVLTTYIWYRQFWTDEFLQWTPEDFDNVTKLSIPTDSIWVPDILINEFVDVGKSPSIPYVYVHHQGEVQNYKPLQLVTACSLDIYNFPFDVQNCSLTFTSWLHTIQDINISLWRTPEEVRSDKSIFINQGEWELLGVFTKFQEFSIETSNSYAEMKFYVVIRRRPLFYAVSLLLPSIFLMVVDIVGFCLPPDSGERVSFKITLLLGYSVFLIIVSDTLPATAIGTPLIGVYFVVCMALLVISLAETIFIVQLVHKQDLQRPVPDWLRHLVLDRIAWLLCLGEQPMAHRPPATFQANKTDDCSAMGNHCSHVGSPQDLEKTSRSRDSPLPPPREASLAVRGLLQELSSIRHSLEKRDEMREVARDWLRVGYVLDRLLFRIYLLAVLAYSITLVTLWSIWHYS
# Method in brief: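 Crude membranes from male rat forebrain (cortex + hippocampus), homogenized in 10 mM HEPES/140 mM NaCl pH 7.5, centrifuged, washed, frozen; thawed and spun before use. Incubated with 0.2 nM [3H]granisetron at 0 °C for 2.5 h. Nonspecific binding defined with 10 µM granisetron.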
# [6] = biological target: T2, Glycine receptor subunit alpha-1; experiment: Displacement of [3H]strychnine from GlyR in Wistar rat spinal cord by scintillation spectrometry in presence of 10 uM glycine; method in brief: as §1
# [7] = biological target: T2, Glycine receptor subunit alpha-1; experiment: Displacement of [3H]strychnine from GlyR high affinity site in Wistar rat spinal cord by scintillation spectrometry in presence of 10 uM glycine; method in brief: as §1
# [8] = biological target: T2, Glycine receptor subunit alpha-1; experiment: Displacement of [3H]strychnine from GlyR low affinity site in Wistar rat spinal cord by scintillation spectrometry in presence of 10 uM glycine; method in brief: as §1
structure (smiles),measurement,setting,value
CN1[C@@H]2CC[C@H]1C[C@@H](OC(=O)c1cnc3ccccc3c1)C2,Ratio IC50,[1],76
same,IC50,[2],1910 nM
same,IC50,[3],72.4 nM
same,IC50,[4],5500 nM
CN1[C@@H]2CC[C@H]1C[C@@H](OC(=O)c1cccs1)C2,Ratio IC50,[1],47
same,IC50,[2],1910 nM
same,IC50,[3],89.1 nM
same,IC50,[4],4270 nM
O=C(O[C@H]1C[C@H]2CC[C@@H](C1)N2)c1cc2ccccc2[nH]1,Ratio IC50,[1],1
same,IC50,[2],234 nM
same,IC50,[5],32 nM
O=C(O[C@H]1C[C@H]2CC[C@@H](C1)N2)c1ccco1,Ratio IC50,[1],1
same,IC50,[2],79.4 nM
O=C(O[C@H]1C[C@H]2CC[C@@H](C1)N2)c1ccc[nH]1,Ratio IC50,[1],1
same,IC50,[2],129 nM
CN1[C@@H]2CC[C@H]1C[C@@H](OC(=O)c1cccnc1)C2,Ratio IC50,[1],390
same,IC50,[2],4270 nM
same,IC50,[3],58.9 nM
same,IC50,[4],22900 nM
CN1[C@@H]2CC[C@H]1C[C@H](OC(=O)c1cc3ccccc3[nH]1)C2,Ratio IC50,[1],133
same,IC50,[2],4680 nM
same,IC50,[3],60.3 nM
same,IC50,[4],7940 nM
CN1[C@@H]2CC[C@H]1C[C@@H](OC(=O)c1ccco1)C2,Ratio IC50,[1],200
same,IC50,[2],5620 nM
same,IC50,[3],50.1 nM
same,IC50,[4],10000 nM
Cn1c(C(=O)O[C@H]2C[C@H]3CC[C@@H](C2)N3)cc2ccccc21,IC50,[6],70.8 nM
same,Ratio IC50,[1],11
same,IC50,[7],1.07 nM
same,IC50,[2],33.9 nM
same,IC50,[8],135 nM
same,IC50,[3],11.5 nM
same,IC50,[4],126 nM
same,IC50,[5],25 nM
O=C(O[C@H]1C[C@H]2CC[C@@H](C1)N2)c1cccs1,Ratio IC50,[1],1
same,IC50,[2],41.7 nM
CN1[C@@H]2CC[C@H]1C[C@@H](OC(=O)c1ccc[nH]1)C2,Ratio IC50,[1],615
same,IC50,[2],11200 nM
same,IC50,[3],33.9 nM
same,IC50,[4],20900 nM
CN1[C@@H]2CC[C@H]1C[C@@H](OC(=O)c1cc3ccccc3n1C)C2,Ratio IC50,[1],240
same,IC50,[2],1580 nM
same,IC50,[3],10.2 nM
same,IC50,[4],2400 nM
same,IC50,[5],18 nM
O=C(O[C@H]1C[C@H]2CC[C@@H](C1)N2)c1cccnc1,Ratio IC50,[1],1
same,IC50,[2],100 nM
CN1[C@@H]2CC[C@H]1C[C@@H](OC(=O)c1cccn1C)C2,Ratio IC50,[1],> 1
same,IC50,[2],7590 nM
O=C(O[C@H]1C[C@H]2CC[C@@H](C1)N2)c1cnc2ccccc2c1,Ratio IC50,[1],1
same,IC50,[2],166 nM
